Measured values as given in article PMC10712300 (Protein and peptide letters, 2021).
Ends that are not written are not given here.

Key:
RIN-m cells [1] = test: Cell morphology imaging; assay type: cell-based; conditions: for RIN-m cell morphology, peptide alone: 12.8 μM IAPP alone (absence of hIAPP for animal variants); for RIN-m cell morphology, hIAPP mixed with animal IAPP: 12.8 μM hIAPP + animal IAPP, 1:1 ratio
[2] = AFM / amyloid fibril formation of an IAPP peptide by itself; assay type: physicochemical; conditions: 37 μM hIAPP alone, 20 mM tris pH 7.40, 37°C, 40 min shaking, deposited onto mica
Summary of the method: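 HFIP stocks of peptide (0.125 mg/mL) were sonicated 10 min and held at −80°C. HFIP was removed under vacuum and peptide dissolved in 20 mM Tris pH 7.40. hIAPP was held at 37 μM, alone or with animal IAPP at 37 μM (1:1). Incubation: 37°C, 200 rpm, 40 min. Samples were spotted on fresh mica for 5 min, water-washed, dried, and imaged by AC-mode AFM without flattening.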

RIN-m cells [3] = test: LDH cytotoxicity assay; assay type: cell-based; conditions: 48 h at 37°C; for LDH release / plasma membrane damage, peptide alone: 12.8 μM IAPP alone; for LDH cytotoxicity of hIAPP mixed with animal IAPP: 12.8 μM hIAPP + 12.8 μM animal IAPP (1:1)
Summary of the method: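 RIN-m cells were plated overnight and refed with RPMI-1640 + 10% FBS. HFIP-dried IAPPs were resuspended in the same medium by scraping and 30 s vortexing. Each IAPP was added at 12.8 μM, or hIAPP + animal IAPP 1:1, for 48 h at 37°C, 5% CO2. Spontaneous (water) and maximum (lysis buffer) release wells ran 45 min. Supernatant reaction: 30 min RT dark, then stop. A450/A620; % cytotoxicity by kit equation.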

[4] = patients with type 1 diabetes taking hIAPP mimetic supplements; cited from earlier work
[5] = cited from earlier work
[6] = system: hIAPP aggregation / fibril formation; conditions: cited from earlier work

Substance	RIN-m cell morphology, peptide alone (RIN-m cells [1])	fibril formation of the peptide alone (AFM) [2]	LDH release / plasma membrane damage, peptide alone (RIN-m cells [3])	RIN-m cell morphology, hIAPP mixed with animal IAPP (RIN-m cells [1])	LDH cytotoxicity of hIAPP mixed with animal IAPP (RIN-m cells [3])	average weight loss [4]	independent aggregation, fibril formation and toxicity to living cells [5]	inhibition of hIAPP aggregation (literature) [6]
Human Islet Amyloid Polypeptide (KCNTATCATQRLANFLVHSSNNFGAILSSTNVGSNTY; Islet amyloid polypeptide; UniProt P10997 34-70, looked up) [hIAPP, reference compound]	changes in cellular shape, formation of granular nuclear structures, and detachment of numerous cells from the plate surface	forms high-density plaques of fibrils	increased the release of LDH into the media	–	–	–	–	–
cat IAPP: synthetic naturally occurring cat variant of IAPP (KCNTATCATQRLANFLIRSSNNLGAILSPTNVGSNTY; ends and bridges not checked; cysteine pairing not given here; UniProt P12967 34-70, looked up)	some rounding of cells and detaching from the plate	–	some damage to the plasma membrane of the cells, but much less compared to hIAPP	cells looking better than cells incubated with hIAPP alone	decreased the toxicity of hIAPP and reduced the amount of damage to the plasma membrane	–	–	–
pramlintide	–	–	–	–	–	about 2 kg	–	–
rat IAPP: synthetic naturally occurring rat variant of IAPP, non-amyloidogenic	did not cause significant changes to RIN-m morphology	–	very little effect on the cellular plasma membrane	many cells with a round shape and detached from the plate	increased the amount of cytotoxicity in the cell	–	does not independently aggregate, form fibrils, or show toxicity to living cells	modest inhibitors of hIAPP aggregation
